Measurements as given in the array DNA melting data of Ke et al. (doi:10.1101/2024.01.08.574731).

Assays:
[1] = folding enthalpy; higher = less favourable; fluorescence melt of hairpins on a sequencing array, two-state fit; settings: sodium 0.088 M
In short: (§1)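 Hairpins were imaged by Cy3 fluorescence on a sequenced MiSeq flow cell with annealed Cy3 and quencher oligos, in 50 mM Na-HEPES pH 8.0, 25 mM NaCl, in 2.5 °C steps up to 60 °C. Bootstrapped two-state fits of normalised signals gave melting temperature and folding enthalpy. Four replicates were combined by inverse variance, and fitted temperatures were raised by 9.35 °C to match UV melts.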

[2] = melting temperature; fluorescence melt of hairpins on a sequencing array, two-state fit, raised by 9.35 °C to match UV melts; settings: sodium 0.088 M
In short: as §1

Sequence | folding enthalpy [1] [kcal/mol] | Tm [2] [°C]
GCCTGACGAAAGTCGGC (((.(((....)))))) | -23.2 | 63.1
GCCTGAGGAAACTCAAGC ((.((((....)))).)) | -21.6 | 35.1
GCCTGCGAAAGCAAGGGC ((((((....)))..))) | -18.7 | 61.3
GCCTGCGAAAGCAGTGGC ((((((....)))..))) | -14.8 | 57.1
GCCTGCGGAAACACAGGC (((((.(....).))))) | -40.8 | 52.4
GCCTGCGGAAACGCAAGC ((.((((....)))).)) | -18.5 | 48
GCCTGCGGAAACGTAGGC ((((.((....)).)))) | -28 | 58
GCCTGGCGAAAGCCAAGC ((.((((....)))).)) | -17.5 | 57.7
GCCTGGCGAAAGCGAGGC ((((.((....)).)))) | -26.8 | 68.2
GCCTGGCGAAAGCTATGC ((.(.((....)).).)) | -12.5 | 37.5
GCCTGGGGAAACCTAGGC ((((.((....)).)))) | -31.5 | 54.4
GCCTGTCCGAAAGGAGGC (((..(((....)))))) | -19.2 | 46.6
GCCTGTCGAAAGACTGGC (((.(((....))).))) | -39.1 | 61.2
GCCTGTGGAAACACAAGC ((.((((....)))).)) | -22.5 | 38.6
GCCTTACGAAAGTAGGGC (((.(((....))).))) | -37.1 | 57.3
GCCTTAGCGAAAGCTGGC (((..(((....)))))) | -21 | 51.5
GCCTTAGGAAACCAAGGC (((((.(....).))))) | -27.4 | 45.2
GCCTTAGGAAACTAGGGC (((.(((....))).))) | -34.3 | 45.5
GCCTTCCGAAAGGAGGC (((.(((....)))))) | -29.8 | 59.4
GCCTTCGAAAGAACAGGC ((((((....)))..))) | -26.7 | 40.9
GCCTTCGAAAGAACGGGC ((((((....)))..))) | -23 | 41
GCCTTCGAAAGAAGAGGC ((((((....)))..))) | -23.4 | 46
GCCTTCGGAAACAAAGGC (((((.(....).))))) | -27.5 | 41.9
GCCTTGAAAAAGGC (((((....))))) | -24.4 | 58.1

Sequence | folding enthalpy [1] [kcal/mol] | Tm [2] [°C]
GCCTTGACGAAAGTCGGC (((..(((....)))))) | -16 | 50.3
GCCTTGCCGAAAGGCGGC (((..(((....)))))) | -10.8 | 67.5
GCCTTGCGAAAGCAGCGC ((..(((....)))..)) | -14.6 | 52.9
GCCTTGCGAAAGCAGGGC (((.(((....))).))) | -29.5 | 69
GCCTTGCGAAAGCATAGC ((..(((....)))..)) | -9.69 | 50.8
GCCTTGCGAAAGCCATGC ((.(.((....)).).)) | -3.66 | 27
GCCTTGCGAAAGCCTGGC (((..((....))..))) | -18.7 | 53.9
GCCTTGCGAAAGCGAAGC ((.(.((....)).).)) | -8.01 | 45
GCCTTGCGAAAGCGCGGC (((..((....))..))) | -18 | 57.1
GCCTTGCGAAAGCTACGC ((.(.((....)).).)) | -10.2 | 46.3
GCCTTGCGAAAGCTTGGC (((..((....))..))) | -20.9 | 60
GCCTTGGGAAACCAGGGC (((.(((....))).))) | -46.8 | 52.7
GCCTTGGGAAACCGAGGC ((((.((....)).)))) | -39.8 | 56.6
GCCTTTCGAAAGAATGGC (((.(((....))).))) | -42.6 | 53
GCGAAAACTCGC ((((....)))) | -13.1 | 41.7
GCGAAACGTCGC ((((....)))) | -19.5 | 47.8
GCGAAAGGTCGC ((((....)))) | -14.1 | 41.4
GCGAAAGTTCGC ((((....)))) | -19.6 | 47.2
GCGAAATGTCGC ((((....)))) | -18.6 | 44.8
GCGAAATTTCGC ((((....)))) | -42.6 | 51.7
GCGAACACTCGC ((((....)))) | -23.5 | 45
GCGAACCGAAAGGTCGC (((.(((....)))))) | -31.8 | 67.5
GCGAACCTCGC ((((...)))) | -17.7 | 46
GCGAACGAAAGTTGACGC ((((((....)))..))) | -23 | 44.1

Sequence | folding enthalpy [1] [kcal/mol] | Tm [2] [°C]
GCGAACGATCGC ((((....)))) | -21.1 | 41.1
GCGAACGCTCGC ((((....)))) | -12.2 | 59.6
GCGAACGGAAACACTCGC ((((..(....)..)))) | -21.9 | 32.3
GCGAACGGAAACGTCCGC (((.(((....))).))) | -40.2 | 54.6
GCGAACGTTCGC ((((....)))) | -39.5 | 55.8
GCGAACTATCGC ((((....)))) | -20.6 | 45.4
GCGAAGACGAAAGTCCGC (((..(((....)))))) | -31.9 | 52.4
GCGAAGCCGAAAGGCCGC (((..(((....)))))) | -20.2 | 58.8
GCGAAGCGAAAGCACCGC (((..((....))..))) | -9.92 | 43.8
GCGAAGCGAAAGCATGGC ((.(.((....)).).)) | -5.07 | 40
GCGAAGCGAAAGCATTGC ((.(.((....)).).)) | -7.27 | 39.1
GCGAAGCGAAAGCCTCGC ((((.((....)).)))) | -18.5 | 57.8
GCGAAGCGAAAGCCTGGC ((.(.((....)).).)) | -5.56 | 34.1
GCGAAGCGAAAGCTTTGC ((.((((....)))).)) | -22.4 | 62.6
GCGAAGGCGAAAGCCCGC (((..(((....)))))) | -18.2 | 59.5
GCGAAGTATCGC ((((....)))) | -14.3 | 46.2
GCGAAGTGTCGC ((((....)))) | -13.9 | 49.6
GCGAATATTCGC ((((....)))) | -33.5 | 50.7
GCGAATCGAAAGATACGC (((.(((....))).))) | -44.5 | 55.5
GCGAATCGAAAGATCGC (((.(((....)))))) | -31.2 | 57.3
GCGAATGCGAAAGCACGC (((..(((....)))))) | -18.9 | 52.3
GCGAATGGAAACATCCGC (((.(((....))).))) | -23.1 | 45.4
